Results from ChEMBL document CHEMBL4732170, “Discovery of Small-Molecule Antagonists of the PWWP Domain of NSD2” (J Med Chem, 2021).

Target: T1, Histone-lysine N-methyltransferase NSD2 (Homo sapiens, UniProt O96028)
T1 sequence (O96028 whole entry): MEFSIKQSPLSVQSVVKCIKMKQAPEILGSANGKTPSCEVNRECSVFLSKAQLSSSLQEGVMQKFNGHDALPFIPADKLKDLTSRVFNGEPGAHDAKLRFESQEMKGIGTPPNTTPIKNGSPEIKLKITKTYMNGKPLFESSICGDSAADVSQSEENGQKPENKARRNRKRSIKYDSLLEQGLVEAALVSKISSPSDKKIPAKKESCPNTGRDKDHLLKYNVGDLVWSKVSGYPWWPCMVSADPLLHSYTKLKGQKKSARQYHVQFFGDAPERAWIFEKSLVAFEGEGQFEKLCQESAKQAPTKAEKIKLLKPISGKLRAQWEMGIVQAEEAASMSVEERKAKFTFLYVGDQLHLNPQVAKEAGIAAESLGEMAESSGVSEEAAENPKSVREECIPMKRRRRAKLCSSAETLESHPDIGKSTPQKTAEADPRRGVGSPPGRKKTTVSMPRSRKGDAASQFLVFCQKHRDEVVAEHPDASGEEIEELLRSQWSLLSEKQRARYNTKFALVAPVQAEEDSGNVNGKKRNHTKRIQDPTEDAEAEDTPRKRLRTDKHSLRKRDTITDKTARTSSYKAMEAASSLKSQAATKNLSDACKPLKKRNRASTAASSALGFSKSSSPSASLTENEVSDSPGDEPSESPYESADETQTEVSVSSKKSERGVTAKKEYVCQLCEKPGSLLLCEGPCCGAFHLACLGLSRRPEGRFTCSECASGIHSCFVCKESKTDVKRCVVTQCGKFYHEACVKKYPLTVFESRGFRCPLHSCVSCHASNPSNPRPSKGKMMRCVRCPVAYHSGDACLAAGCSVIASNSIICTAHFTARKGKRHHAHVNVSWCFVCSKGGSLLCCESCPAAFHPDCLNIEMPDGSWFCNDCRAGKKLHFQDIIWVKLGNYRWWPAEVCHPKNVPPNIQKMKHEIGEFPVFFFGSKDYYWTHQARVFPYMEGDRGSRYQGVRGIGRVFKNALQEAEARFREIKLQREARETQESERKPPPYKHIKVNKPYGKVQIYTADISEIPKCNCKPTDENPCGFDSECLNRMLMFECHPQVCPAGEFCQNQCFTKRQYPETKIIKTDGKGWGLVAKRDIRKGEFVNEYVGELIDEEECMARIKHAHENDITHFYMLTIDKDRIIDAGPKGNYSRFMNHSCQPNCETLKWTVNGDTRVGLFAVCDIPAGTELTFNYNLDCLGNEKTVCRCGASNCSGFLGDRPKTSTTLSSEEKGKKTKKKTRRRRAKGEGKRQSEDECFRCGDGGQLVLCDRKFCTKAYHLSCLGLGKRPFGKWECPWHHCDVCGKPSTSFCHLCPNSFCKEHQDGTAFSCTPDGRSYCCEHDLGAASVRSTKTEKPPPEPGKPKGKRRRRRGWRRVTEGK
Assay: Binding affinity to NSD2 PWWP1 domain (unknown origin) assessed as dissociation constant by surface plasmon resonance analysis
In short: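 SPR in single-cycle kinetics, HBS-EP buffer (20 mM HEPES pH 7.4, 150 mM NaCl, 3 mM EDTA, 0.05% Tween-20) with 5% DMSO. Ten concentrations from 200 μM top, twofold dilutions. Contact time 60 s, dissociation 120 s, flow 75 μL/min; Kd derived.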

## N#Cc1ccc(C(C(N)=O)N2CCC2c2ccc(Cl)cc2)cc1 (stereo unspecified)
  Kd: 41 µM
